Calls of active or inactive are those of the source.
How the values were obtained:
[1] = molecular target: ATP-dependent translocase ABCB1 (Homo sapiens, UniProt P08183); experiment: Inhibition of P-gp in human Caco-2 cells assessed as reduction in paclitaxel efflux pre-incubated for 30 mins and measured after 120 mins by LC-MS/MS analysis; assay type: cell-based
Outline: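 Bidirectional paclitaxel transport across Caco-2 monolayers with coadministered inhibitor. Apparent permeability was measured apical-to-basal (absorption) and basal-to-apical (efflux). IC50 was derived from these permeability data.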

[2] = Half life in Sprague-Dawley rat at 3 mg/kg, iv measured upto 48 hrs by LC-MS/MS analysis; assay type: ADME, organism-based; conditions: in vivo
Outline: (§1)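 Plasma pharmacokinetics in male Sprague-Dawley rats and male Beagle dogs (n = 3 per species), each given a single dose by IV at 3 mg/kg and by PO at 10 mg/kg. Cmax, Tmax, T1/2 and AUClast were derived for each route. F (%) was calculated from the PO and IV AUClast.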

[3] = Half life in Beagle dog at 3 mg/kg, iv measured upto 48 hrs by LC-MS/MS analysis; assay type: ADME, organism-based, Canis lupus familiaris; conditions: in vivo; outline: as §1
[4] = Toxicity in Sprague-Dawley rat at 2000 mg/kg, po administered as single dose and measured upto 13 weeks; assay type: organism-based; conditions: in vivo, 2184 h
[5] = Toxicity in Beagle dog assessed as enlargement of lymph nodes at >= 100 mg/kg, po and measured after 13 weeks; assay type: organism-based, Canis lupus familiaris; conditions: in vivo, 2184 h
[6] = Drug distribution in Sprague-Dawley rat spinal cord; assay type: ADME, tissue-based; conditions: in vivo
[7] = Volume of distribution in Sprague-Dawley rat at 6 mg/kg, iv measured upto 24 hrs by LC-MS/MS analysis; assay type: ADME, organism-based; conditions: in vivo
[8] = Cmax in Sprague-Dawley rat at 20 mg/kg, po measured upto 24 hrs by LC-MS/MS analysis; assay type: ADME, organism-based; design: route oral, dose 20 mg/kg, time <=24; conditions: in vivo
[9] = Tmax in Sprague-Dawley rat at 6 mg/kg, iv measured upto 24 hrs by LC-MS/MS analysis; assay type: ADME, organism-based; conditions: in vivo
[10] = Half life in Sprague-Dawley rat at 20 mg/kg, po measured upto 24 hrs by LC-MS/MS analysis; conditions: in vivo
[11] = AUClast in Sprague-Dawley rat at 20 mg/kg, po measured upto 24 hrs by LC-MS/MS analysis; assay type: ADME, organism-based; design: route oral, dose 20 mg/kg, time <=24; conditions: in vivo
[12] = Oral bioavailability in Sprague-Dawley rat at 20 mg/kg measured upto 24 hrs in presence of 10 mg/kg encequidar by LC-MS/MS analysis; assay type: ADME, organism-based; conditions: in vivo
[13] = Drug absorption in fed Beagle dog plasma at 6 mg/kg, po measured upto 24 hrs in presence of 3 mg/kg encequidar by LC-MS/MS analysis; assay type: ADME, organism-based, Canis lupus familiaris; conditions: in vivo
[14] = Drug distribution in BALB/c mouse liver at 20 mg/kg, po measured upto 24 hrs in presence of 10 mg/kg encequidar by LC-MS/MS analysis; assay type: ADME, organism-based; conditions: in vivo
[15] = Drug distribution in Sprague-Dawley rat kidney at 20 mg/kg, po measured upto 168 hrs in presence of 10 mg/kg encequidar by LC-MS/MS analysis; assay type: ADME, organism-based; conditions: in vivo
[16] = Ratio of drug concentration in BALB/c mouse kidney to plasma at 20 mg/kg, po measured upto 24 hrs in presence of 10 mg/kg encequidar by LC-MS/MS analysis; assay type: ADME, organism-based
[17] = Ratio of drug concentration in BALB/c mouse small intestine to plasma at 20 mg/kg, po measured upto 24 hrs in presence of 10 mg/kg encequidar by LC-MS/MS analysis; assay type: ADME, organism-based
[18] = Ratio of drug concentration in BALB/c mouse spleen to plasma at 20 mg/kg, po measured upto 24 hrs in presence of 10 mg/kg encequidar by LC-MS/MS analysis; assay type: ADME, organism-based
[19] = Drug excretion in dog bile at 6 mg/kg, po in presence of 3 mg/kg encequidar; assay type: ADME, organism-based, Canis lupus familiaris; conditions: in vivo
[20] = test system: HT-29; experiment: Antitumor activity against human HT-29 cells xenografted in athymic nude mouse assessed as induction of remission of tumor growth at 40 mg/kg, po in presence of 20 mg/kg encequidar measured until day 47; assay type: functional, organism-based
[21] = test system: MDA-MB-231; experiment: (§2) Antitumor activity against human MDA-MB-231 cells xenografted in athymic nude mouse assessed as reduction in median number of days for tumor to reach two tumor mass doubling at 12 mg/kg, iv administered every other day for 4 doses and monitored for 70 to 82 days (reference value: 13.1 day); assay type: functional; conditions: time 70-82 day
[22] = test system: MDA-MB-231; experiment: as §2, with “at 30” for “at 12”, “mg/kg, po” for “mg/kg, iv”, “doses in presence of 12 mg/kg encequidar” for “doses”; assay type: functional; conditions: time 70-82 day
[23] = test system: MDA-MB-231; experiment: as §2, with “at 40” for “at 12”, “mg/kg, po” for “mg/kg, iv”, “doses in presence of 16 mg/kg encequidar” for “doses”; assay type: functional; conditions: time 70-82 day
[24] = Toxicity in athymic nude mouse xenografted with human MDA-MB-231 cells assessed as reduction in body weight at 30 mg/kg, po administered every other day for 4 doses in presence of 12 mg/kg encequidar and monitored for 70 to 82 days; assay type: organism-based; design: scale not given: the % may be the effect or the level left; conditions: in vivo, time 70-82 day
Outline: (§3)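 Female athymic NCr-nu mice (n = 10/group) bearing subcutaneous MDA-MB-231 xenografts were treated from day 8. […] Individual body weights were monitored for 82 days after implantation.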

[25] = Toxicity in athymic nude mouse xenografted with human MDA-MB-231 cells assessed as reduction in body weight at 40 mg/kg, po administered every other day for 4 doses in presence of 16 mg/kg encequidar and monitored for 70 to 82 days; assay type: organism-based; design: scale not given: the % may be the effect or the level left; conditions: in vivo, time 70-82 day; outline: as §3
[26] = test system: MDA-MB-231; experiment: Antitumor activity against human MDA-MB-231 cells xenografted in athymic nude mouse assessed as reduction in tumor growth at 30 mg/kg, po administered every other day for 4 doses in presence 12 mg/kg encequidar and monitored for 70 to 82 days; assay type: functional, organism-based; conditions: time 70-82 day
[27] = test system: MDA-MB-231; experiment: Antitumor activity against human MDA-MB-231 cells xenografted in athymic nude mouse assessed as reduction in tumor growth at 40 mg/kg, po administered every other day for 4 doses in presence 16 mg/kg encequidar and monitored for 70 to 82 days; assay type: functional, organism-based; conditions: time 70-82 day
[28] = test system: NCI-H460; experiment: Antitumor activity against human NCI-H460 cells xenografted in athymic nude mouse assessed as median tumor growth delay at 18 mg/kg, iv administered every other day for 4 doses and monitored for 48 days; assay type: functional; conditions: time 48 day
Outline: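 Female athymic NCr-nu mice carried subcutaneous NCI-H460 xenografts. […] Tumor weights and body weights were followed for 48 days after implantation. Read-out was median tumor growth delay.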

[29] = Neurotoxicity in Sprague-Dawley rat assessed as reduction in nociceptive threshold at 6 mg/kg, iv measured after day 5, 7, 11 and 14; assay type: toxicity, organism-based; conditions: in vivo
Outline: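 Healthy rats received IV paclitaxel (Taxol) at 0 (vehicle), 3 or 6 mg/kg, four times at 2-day intervals (cumulative 12 or 24 mg/kg), n = 5/group. Paw pressure threshold (mmHg to elicit response, back paws) was measured by Randall–Selitto test. Data were analysed by one-way ANOVA, then Dunnett's test versus control.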

[30] = in vivo; conditions: Sprague-Dawley, rat, po, 20 mg/kg

Chain of ATP-dependent translocase ABCB1 (P08183 whole entry): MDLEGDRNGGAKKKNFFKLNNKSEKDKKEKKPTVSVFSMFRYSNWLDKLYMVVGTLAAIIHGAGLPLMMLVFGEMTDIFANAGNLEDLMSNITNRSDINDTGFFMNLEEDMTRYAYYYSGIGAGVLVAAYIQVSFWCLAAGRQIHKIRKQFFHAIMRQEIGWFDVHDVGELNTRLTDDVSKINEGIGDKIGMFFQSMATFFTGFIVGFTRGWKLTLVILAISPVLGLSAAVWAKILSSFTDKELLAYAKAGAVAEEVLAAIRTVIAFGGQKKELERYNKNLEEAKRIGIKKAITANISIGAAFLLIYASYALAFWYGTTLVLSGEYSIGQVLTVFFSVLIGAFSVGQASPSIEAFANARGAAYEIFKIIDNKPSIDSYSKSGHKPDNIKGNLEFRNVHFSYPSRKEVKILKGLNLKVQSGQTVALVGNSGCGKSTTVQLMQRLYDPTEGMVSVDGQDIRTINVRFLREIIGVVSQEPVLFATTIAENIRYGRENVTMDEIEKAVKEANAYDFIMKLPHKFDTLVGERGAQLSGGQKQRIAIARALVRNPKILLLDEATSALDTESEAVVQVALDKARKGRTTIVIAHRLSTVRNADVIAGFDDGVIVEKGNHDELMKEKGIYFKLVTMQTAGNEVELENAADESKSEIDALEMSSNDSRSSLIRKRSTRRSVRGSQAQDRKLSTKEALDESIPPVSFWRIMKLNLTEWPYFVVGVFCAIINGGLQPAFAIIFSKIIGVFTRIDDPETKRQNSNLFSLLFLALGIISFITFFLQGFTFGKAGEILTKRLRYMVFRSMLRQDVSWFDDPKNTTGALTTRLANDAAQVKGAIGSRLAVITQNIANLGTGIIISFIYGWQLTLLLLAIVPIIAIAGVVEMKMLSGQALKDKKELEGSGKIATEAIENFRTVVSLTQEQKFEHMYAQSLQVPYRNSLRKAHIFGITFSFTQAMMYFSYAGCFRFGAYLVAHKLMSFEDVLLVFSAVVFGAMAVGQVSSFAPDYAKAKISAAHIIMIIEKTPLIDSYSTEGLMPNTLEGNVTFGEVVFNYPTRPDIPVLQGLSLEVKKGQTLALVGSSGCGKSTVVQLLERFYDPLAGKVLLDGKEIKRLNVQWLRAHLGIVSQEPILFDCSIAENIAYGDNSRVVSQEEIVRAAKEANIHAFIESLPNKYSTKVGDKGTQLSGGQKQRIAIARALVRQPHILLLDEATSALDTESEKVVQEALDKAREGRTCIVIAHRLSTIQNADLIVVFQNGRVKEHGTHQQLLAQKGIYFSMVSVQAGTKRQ

COc1cc2c(cc1OC)CN(CCc1ccc(-n3nnc(-c4cc(OC)c(OC)cc4NC(=O)c4cc(=O)c5ccccc5o4)n3)cc1)CC2
IC50 [1]: 53 nM
half-life [2]: 888 min
half-life [3]: 1010 min
Activity [4]: Non-Toxic
Activity [5]: Toxic
Drug uptake [6]: Not Active

CC(=O)O[C@H]1C(=O)[C@@]2(C)[C@H]([C@H](OC(=O)c3ccccc3)[C@]3(O)C[C@H](OC(=O)[C@H](O)[C@@H](NC(=O)c4ccccc4)c4ccccc4)C(C)=C1C3(C)C)[C@]1(OC(C)=O)CO[C@@H]1C[C@@H]2O [PACLITAXEL]
Vd [7]: 23.6 L/kg
Cmax [8]: 127 ng/mL
Tmax [9]: 4.8 min
half-life at 24 h [10]: 480 min
AUC(0-t) at 24 h [11]: 308 ng·h/mL
bioavailability [12]: 41.3%
Drug absorption [13]: Not Active
Drug uptake [14]: Active
Drug uptake [15]: Active
Kp at 24 h [16]: > 1
Kp at 24 h [17]: > 1
Kp at 24 h [18]: > 1
Drug excretion [19]: Metabolite_Detected
Activity [20]: Active
Time [21]: 26.1 days
Time [22]: >69 days
Time [23]: >69 days
Activity [24]: 5%
Activity [25]: 5%
Activity [26]: Active
Activity [27]: Active
Time [28]: 8.5 days
Activity [29]: Toxic
half-life at 24 h [30]: 408 min

From ChEMBL document CHEMBL4825663 (J Med Chem, 2021)
